The values that follow come from ChEMBL document CHEMBL1255309, “Relationship between antimalarial activity and heme alkylation for spiro- and dispiro-1,2,4-trioxolane antimalarials” (Antimicrob Agents Chemother, 2008).

SMILES strings stand for the structures.

The subject of one assay is Plasmodium falciparum. Briefly: Antimalarial activity against chloroquine-resistant Plasmodium falciparum K1. It is filed as functional, organism-based.
`O=C(O)[C@H]1CC[C@]2(CC1)OO[C@]1(O2)C2CC3CC(C2)CC1C3` gave a half-maximal inhibitory concentration (IC50) of 49 nM.
Regarding `CCC[C@H]1CC[C@]2(CC1)OO[C@]1(O2)C2CC3CC(C2)CC1C3`, inhibition was half-maximal at 3.6 nM (IC50).
On to `C[C@H]1[C@H](OC(=O)CCC(=O)O)O[C@@H]2O[C@@]3(C)CC[C@H]4[C@H](C)CC[C@@H]1[C@@]24OO3` [ARTESUNATE], for which the IC50 amounted to 3.2 nM.
The same measure, in the same setting: as for `OC[C@H]1CC[C@@]2(CC1)OO[C@@]1(O2)C2CC3CC(C2)CC1C3`, the figure is 2.6 nM.
For `CC(C)(C)[C@H]1CC[C@]2(CC1)OO[C@]1(O2)C2CC3CC(C2)CC1C3`, the IC50 stood at 200 nM.
Still for that read-out and setting: in the case of `c1ccc([C@H]2CC[C@]3(CC2)OO[C@]2(O3)C3CC4CC(C3)CC2C4)cc1` it was 6.5 nM; in that of `c1ccc([C@@H]2OOC3(O2)C2CC4CC(C2)CC3C4)cc1` (stereo partly drawn), 1500 nM.
In the case of `C[C@H]1[C@@H](O)O[C@@H]2O[C@@]3(C)CC[C@H]4[C@H](C)CC[C@@H]1[C@@]24OO3` [ARTENIMOL], the IC50 turned out to be 0.77 nM.
On the same count and under the same terms, as for `O=C1C2CC3CC1CC(C2)[C@]31OO[C@@]2(CCCCC2)O1`, the figure is 20 nM.
On the same count and under the same terms, in the case of `CC1(C)CC[C@]2(CC1)OO[C@]1(O2)C2CC3CC(C2)CC1C3` it was 7.9 nM.
The molecule `C1CC[C@]2(CC1)OO[C@]1(O2)C2CCCC1CCC2` showed an IC50 of 340 nM.
`Clc1ccc([C@H]2CC[C@]3(CC2)OO[C@]2(O3)C3CC4CC(C3)CC2C4)cc1` yielded an IC50 of 20 nM.
With `CC(C)(O)[C@H]1CC[C@]2(CC1)OO[C@]1(O2)C2CC3CC(C2)CC1C3`, the 50% inhibitory concentration (IC50) was found to be 210 nM.
Turning to `C[C@@]1(c2ccccc2)OOC2(O1)C1CC3CC(C1)CC2C3` (stereo partly drawn), 10 nM corresponded to half-maximal inhibition (IC50).
The same measure, in the same setting: in the case of `O=C(O)C[C@H]1CC[C@]2(CC1)OO[C@]1(O2)C2CC3CC(C2)CC1C3` it was 110 nM.
The same measure, in the same setting: as for `O=C1CCC2(CC1)OOC1(O2)C2CC3CC(C2)CC1C3` (stereo not drawn), the figure is 1.7 nM.
Same read-out and setting: as for `OC[C@H]1CC[C@]2(CC1)OO[C@]1(O2)C2CC3CC(C2)CC1C3`, the figure is 2.8 nM; as for `O=S(=O)(O)OC[C@H]1CC[C@]2(CC1)OO[C@]1(O2)C2CC3CC(C2)CC1C3`, 250 nM; as for `C1CCC2(CC1)OOC1(O2)C2CC3CC(C2)CC1C3` (stereo not drawn), 3.8 nM.

Tested on in another assay: not listed separately
The assay can be described thus: Induction of heme alkylation of Fe(II) heme assessed as loss of heme at 10 uM in presence of 50% ACN-H2O with excess sodium dithionite under argon at 20 degC by spectrophotometry. The procedure, abridged: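 Fe(II) heme (10 μM final; hemin reduced by excess sodium dithionite) in 50% ACN-water under continuous argon, 20°C, stirred; reaction started with peroxide at 10 μM final. Soret absorbance (418 nm) read every 0.1 s, converted to heme concentration via linear calibration (ε = 1.26 × 10⁵ M⁻¹ cm⁻¹); heme loss measured at completion (t = 30 s). n = 3.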
On to `O=C(O)[C@H]1CC[C@]2(CC1)OO[C@]1(O2)C2CC3CC(C2)CC1C3`, for which the inhibition is 74%.
Same read-out and setting: as for `NC[C@H]1CC[C@]2(CC1)OOC1(O2)C2CC3CC(C2)CC1C3` (stereo partly drawn), the figure is 83%; as for `CCC[C@H]1CC[C@]2(CC1)OO[C@]1(O2)C2CC3CC(C2)CC1C3`, 85%; as for `C[C@H]1[C@H](OC(=O)CCC(=O)O)O[C@@H]2O[C@@]3(C)CC[C@H]4[C@H](C)CC[C@@H]1[C@@]24OO3` [ARTESUNATE], 44%.
Same read-out and setting: in the case of `OC[C@H]1CC[C@@]2(CC1)OO[C@@]1(O2)C2CC3CC(C2)CC1C3` it was 83%; in that of `C1CCC2(CC1)OOC1(CCCCC1)O2`, 17%.
Consider `CC(C)(C)[C@H]1CC[C@]2(CC1)OO[C@]1(O2)C2CC3CC(C2)CC1C3`, for which the inhibition was determined as 34%.
Turning to `c1ccc([C@H]2CC[C@]3(CC2)OO[C@]2(O3)C3CC4CC(C3)CC2C4)cc1`, the inhibition came to 77%.
`c1ccc([C@@H]2OOC3(O2)C2CC4CC(C2)CC3C4)cc1` (stereo partly drawn): the inhibition turned out to be 16%.
Still for that read-out and setting: as for `C[C@H]1[C@@H](O)O[C@@H]2O[C@@]3(C)CC[C@H]4[C@H](C)CC[C@@H]1[C@@]24OO3` [ARTENIMOL], the figure is 28%; as for `O=C1C2CC3CC1CC(C2)[C@]31OO[C@@]2(CCCCC2)O1`, 61%; as for `CC1(C)CC[C@]2(CC1)OO[C@]1(O2)C2CC3CC(C2)CC1C3`, 82%.
As to `C1CC[C@]2(CC1)OO[C@]1(O2)C2CCCC1CCC2`, the inhibition was 9%.
Still for that read-out and setting: in the case of `Clc1ccc([C@H]2CC[C@]3(CC2)OO[C@]2(O3)C3CC4CC(C3)CC2C4)cc1` it was 84%; in that of `CC(C)(N)CNC(=O)C[C@H]1CC[C@]2(CC1)OO[C@]1(O2)C2CC3CC(C2)CC1C3`, 83%; in that of `C[C@@H]1CC[C@H]2[C@@H](C)C(=O)O[C@@H]3O[C@@]4(C)CC[C@@H]1[C@]32OO4`, 15%.
Take `CC(C)(O)[C@H]1CC[C@]2(CC1)OO[C@]1(O2)C2CC3CC(C2)CC1C3`: the inhibition was found to be 30%.
For the molecule `C[C@@]1(c2ccccc2)OOC2(O1)C1CC3CC(C1)CC2C3` (stereo partly drawn), the inhibition was 67%.
The same measure, in the same setting: as for `O=C(O)C[C@H]1CC[C@]2(CC1)OO[C@]1(O2)C2CC3CC(C2)CC1C3`, the figure is 83%; as for `CO[C@H]1O[C@@H]2O[C@@]3(C)CC[C@H]4[C@H](C)CC[C@@H]([C@H]1C)[C@@]24OO3`, 24%.
For the molecule `O=C1CCC2(CC1)OOC1(O2)C2CC3CC(C2)CC1C3` (stereo not drawn), the inhibition came to 81%.
Same read-out and setting: as for `OC[C@H]1CC[C@]2(CC1)OO[C@]1(O2)C2CC3CC(C2)CC1C3`, the figure is 83%; as for `O=S(=O)(O)OC[C@H]1CC[C@]2(CC1)OO[C@]1(O2)C2CC3CC(C2)CC1C3`, 81%; as for `C1CCC2(CC1)OOC1(O2)C2CC3CC(C2)CC1C3` (stereo not drawn), 86%.
For the molecule `c1ccc(C2(c3ccccc3)CCC3(CC2)OOC2(O3)C3CC4CC(C3)CC2C4)cc1` (stereo not drawn), the inhibition worked out at 11%.

Tested on in a further assay: not listed separately
Briefly: Induction of heme alkylation of Fe(II) heme assessed as adduct A472 absorbance change at completion of reaction at 10 uM in presence of 50% ACN-H2O with excess sodium dithionite under argon at 20 degC by spectrophotometry. The procedure, abridged: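 Reduced heme made from hemin (10 μM final) in 50% ACN-water (from 0.5 mM stock in 0.1 M NaOH) with excess sodium dithionite, argon-purged sealed cell, stirred at 20°C; peroxide added to 10 μM final. Product formation followed as A472, normalized to initial 418 nm heme absorbance; taken at completion (t = 30 s). n = 3.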
For the molecule `O=C(O)[C@H]1CC[C@]2(CC1)OO[C@]1(O2)C2CC3CC(C2)CC1C3`, the deltaA was found to be 0.89.
Regarding `NC[C@H]1CC[C@]2(CC1)OOC1(O2)C2CC3CC(C2)CC1C3` (stereo partly drawn), the deltaA is 0.87.
On the same count and under the same terms, in the case of `CCC[C@H]1CC[C@]2(CC1)OO[C@]1(O2)C2CC3CC(C2)CC1C3` it was 0.8; in that of `C[C@H]1[C@H](OC(=O)CCC(=O)O)O[C@@H]2O[C@@]3(C)CC[C@H]4[C@H](C)CC[C@@H]1[C@@]24OO3` [ARTESUNATE], 0.39.
With `OC[C@H]1CC[C@@]2(CC1)OO[C@@]1(O2)C2CC3CC(C2)CC1C3`, the deltaA turned out to be 0.78.
On the same count and under the same terms, as for `C1CCC2(CC1)OOC1(CCCCC1)O2`, the figure is 0.03.
`CC(C)(C)[C@H]1CC[C@]2(CC1)OO[C@]1(O2)C2CC3CC(C2)CC1C3`: the deltaA stood at 0.25.
`c1ccc([C@H]2CC[C@]3(CC2)OO[C@]2(O3)C3CC4CC(C3)CC2C4)cc1`: the deltaA is 0.79.
On to `c1ccc([C@@H]2OOC3(O2)C2CC4CC(C2)CC3C4)cc1` (stereo partly drawn), for which the deltaA came out at 0.13.
In the case of `C[C@H]1[C@@H](O)O[C@@H]2O[C@@]3(C)CC[C@H]4[C@H](C)CC[C@@H]1[C@@]24OO3` [ARTENIMOL], the deltaA turned out to be 0.22.
As to `O=C1C2CC3CC1CC(C2)[C@]31OO[C@@]2(CCCCC2)O1`, the deltaA worked out at 0.57.
As to `CC1(C)CC[C@]2(CC1)OO[C@]1(O2)C2CC3CC(C2)CC1C3`, the deltaA worked out at 0.77.
On the same count and under the same terms, as for `C1CC[C@]2(CC1)OO[C@]1(O2)C2CCCC1CCC2`, the figure is 0.03; as for `Clc1ccc([C@H]2CC[C@]3(CC2)OO[C@]2(O3)C3CC4CC(C3)CC2C4)cc1`, 0.84.
The same measure, in the same setting: as for `CC(C)(N)CNC(=O)C[C@H]1CC[C@]2(CC1)OO[C@]1(O2)C2CC3CC(C2)CC1C3`, the figure is 0.89.
`C[C@@H]1CC[C@H]2[C@@H](C)C(=O)O[C@@H]3O[C@@]4(C)CC[C@@H]1[C@]32OO4`: the deltaA came to 0.12.
For the molecule `CC(C)(O)[C@H]1CC[C@]2(CC1)OO[C@]1(O2)C2CC3CC(C2)CC1C3`, the deltaA was determined as 0.23.
As for `C[C@@]1(c2ccccc2)OOC2(O1)C1CC3CC(C1)CC2C3` (stereo partly drawn), the deltaA was 0.63.
Same read-out and setting: as for `O=C(O)C[C@H]1CC[C@]2(CC1)OO[C@]1(O2)C2CC3CC(C2)CC1C3`, the figure is 0.87; as for `O=C1CCC2(CC1)OOC1(O2)C2CC3CC(C2)CC1C3` (stereo not drawn), 0.88; as for `OC[C@H]1CC[C@]2(CC1)OO[C@]1(O2)C2CC3CC(C2)CC1C3`, 0.89.
The same measure, in the same setting: as for `O=S(=O)(O)OC[C@H]1CC[C@]2(CC1)OO[C@]1(O2)C2CC3CC(C2)CC1C3`, the figure is 0.85; as for `C1CCC2(CC1)OOC1(O2)C2CC3CC(C2)CC1C3` (stereo not drawn), 0.84.
Consider `c1ccc(C2(c3ccccc3)CCC3(CC2)OOC2(O3)C3CC4CC(C3)CC2C4)cc1` (stereo not drawn), for which the deltaA is 0.1.

A word on the IC50: it is the concentration that gives 50% inhibition. By inhibition is commonly meant the share of the control response that was lost under treatment.
